≈ marks a conversion by molar mass, not a printed value.
What was measured:
[1] = molecular target: T1, Androgen receptor (Homo sapiens, UniProt P10275); experiment: Modulation of human androgen receptor expressed in African green monkey CV1 cells after 24 hrs by luciferase reporter gene assay; format: cell-based, CV-1
T1 sequence (P10275 whole entry): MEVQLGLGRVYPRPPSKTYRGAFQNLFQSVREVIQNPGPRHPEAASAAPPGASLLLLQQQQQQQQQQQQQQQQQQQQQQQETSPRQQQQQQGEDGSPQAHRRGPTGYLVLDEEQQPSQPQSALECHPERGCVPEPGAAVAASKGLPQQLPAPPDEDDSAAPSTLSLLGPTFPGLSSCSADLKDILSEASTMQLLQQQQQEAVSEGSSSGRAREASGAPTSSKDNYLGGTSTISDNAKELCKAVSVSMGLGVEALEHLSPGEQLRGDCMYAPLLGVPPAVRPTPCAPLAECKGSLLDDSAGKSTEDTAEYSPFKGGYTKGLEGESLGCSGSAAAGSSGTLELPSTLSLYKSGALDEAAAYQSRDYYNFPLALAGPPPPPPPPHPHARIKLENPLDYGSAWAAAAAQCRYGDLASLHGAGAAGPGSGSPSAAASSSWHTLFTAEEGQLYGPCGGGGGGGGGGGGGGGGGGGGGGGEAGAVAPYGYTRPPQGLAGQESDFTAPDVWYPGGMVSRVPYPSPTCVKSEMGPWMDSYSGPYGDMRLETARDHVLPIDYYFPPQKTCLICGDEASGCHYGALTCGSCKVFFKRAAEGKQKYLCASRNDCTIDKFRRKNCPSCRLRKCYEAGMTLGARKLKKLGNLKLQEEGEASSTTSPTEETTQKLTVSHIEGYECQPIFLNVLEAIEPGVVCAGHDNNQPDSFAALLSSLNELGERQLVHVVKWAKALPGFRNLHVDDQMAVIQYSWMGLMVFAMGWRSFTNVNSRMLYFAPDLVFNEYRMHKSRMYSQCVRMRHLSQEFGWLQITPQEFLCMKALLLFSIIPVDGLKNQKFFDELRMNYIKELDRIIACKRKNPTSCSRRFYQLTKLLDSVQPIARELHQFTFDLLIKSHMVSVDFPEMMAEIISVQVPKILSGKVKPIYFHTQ
Method in brief: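 Functional AR activity is read out by a luciferase reporter gene assay in mammalian cells transfected with the human AR gene. EC50 is derived from the response and reported as pEC50 (−log EC50).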

[2] = Half life in Wistar Han rat at 5 mg/kg, administered as single dose via oral gavage by LC-MS/MS analysis; format: ADME, organism-based; details: in vivo
[3] = Kinetic aqueous solubility of the compound in PBS at pH 7.4 after 1 hr by chemiluminescent nitrogen detection method; format: physicochemical; details: read-out: Kinetic_solubility
Method in brief: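 High-throughput kinetic aqueous solubility at pH 7.4. The test compound is added from a DMSO stock, and dissolved compound is quantified by chemiluminescent nitrogen detection (CLND).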

[4] = Oral bioavailability in Wistar Han rat at 10 mg/kg, administered as single dose via oral gavage by LC-MS/MS analysis; format: ADME, organism-based; details: in vivo
[5] = […] in iv dosed Wistar Han rat administered as single dose by LC-MS/MS analysis; format: ADME, organism-based; details: in vivo

Compound | EC50 [1] | further results
N#Cc1ccc(C(O)(C2CCCC2)C(F)(F)F)cc1Cl (stereo not drawn) | 3.16 nM | –
Cc1c(C(O)(C#CC(C)(C)C)C(F)(F)F)ccc(C#N)c1Cl (stereo not drawn) | 79.4 nM | –
C/C=C(\C)C(O)(c1ccc(C#N)c(C(F)(F)F)c1)C(F)(F)F (stereo not drawn) | 39.8 nM | –
Cc1c(C#N)ccc(C(C)(O)C(F)(F)F)c1C (stereo not drawn) | 2510 nM | –
Cc1c(C(O)(C#CC2CC2)C(F)(F)F)ccc(C#N)c1Cl (stereo not drawn) | 15.8 nM | –
C=C(C)C(O)(c1ccc(C#N)c(C(F)(F)F)c1)C(F)(F)F (stereo not drawn) | 31.6 nM | –
Cc1c(C(O)(C(C)C)C(F)(F)F)ccc(C#N)c1Cl (stereo not drawn) | 0.794 nM | –
N#Cc1ccc(C(O)(c2cocn2)C(F)(F)F)cc1C(F)(F)F (stereo not drawn) | 1.26 nM | half-life [2]: 8 h; solubility kinetic at 1 h [3]: > 700 µM; bioavailability [4]: 83%
Cc1c(C(O)(c2cocn2)C(F)(F)F)ccc(C#N)c1C(F)(F)F (stereo not drawn) | 0.501 nM | half-life [2]: 5.5 h; solubility kinetic at 1 h [3]: > 400 µM; bioavailability [4]: 100%
Cc1c(C(O)(C(C)(C)C)C(F)(F)F)ccc(C#N)c1Cl (stereo not drawn) | 79.4 nM | –
CC(C)C(O)(c1ccc(C#N)c(Cl)c1Cl)C(F)(F)F (stereo not drawn) | 0.794 nM | –
CC(O)(c1ccc(C#N)c(Cl)c1Cl)C(F)(F)F (stereo not drawn) | 63.1 nM | –
N#Cc1ccc(C(O)(c2ccc(Cl)o2)C(F)(F)F)cc1C(F)(F)F (stereo not drawn) | 2.51 nM | –
C=CC(O)(c1ccc(C#N)c(C(F)(F)F)c1)C(F)(F)F (stereo not drawn) | 12.6 nM | –
Cc1c(C(O)(c2nccs2)C(F)(F)F)ccc(C#N)c1C(F)(F)F (stereo not drawn) | 10.5 nM | –
Cc1c(C(O)(C2CC2)C(F)(F)F)ccc(C#N)c1Cl (stereo not drawn) | 0.2 nM | –
Cc1c(C(O)(C(F)(F)F)C(F)(F)F)ccc(C#N)c1C(F)(F)F | 1.58 nM | –
CC(C)CC(O)(c1ccc(C#N)c(Cl)c1Cl)C(F)(F)F (stereo not drawn) | 3.16 nM | –
Cc1c(C(C)(C)C(O)C(F)(F)F)ccc(C#N)c1C(F)(F)F (stereo not drawn) | 15.8 nM | –
N#Cc1ccc(C(O)(C2CC2)C(F)(F)F)cc1Cl (stereo not drawn) | 0.398 nM | half-life [2]: 18 h; solubility kinetic at 1 h [3]: > 400 µM; clearance [5]: 12 mL/min/kg; bioavailability [4]: 80%
N#Cc1ccc(C(O)(C2CC2)C(F)(F)F)c(Cl)c1Cl (stereo not drawn) | 0.2 nM | –
CC(C)C(O)(c1ccc(C#N)c(Cl)c1)C(F)(F)F (stereo not drawn) | 3.98 nM | –
N#Cc1ccc(C(O)(c2ccco2)C(F)(F)F)cc1C(F)(F)F (stereo not drawn) | 1.26 nM | –
N#Cc1ccc(C(O)(CO)C(F)(F)F)cc1C(F)(F)F (stereo not drawn) | 10000 nM | –
Cc1c(C(O)(CC(C)(C)C)C(F)(F)F)ccc(C#N)c1Cl (stereo not drawn) | 3.98 nM | –
Cc1c(C(O)(C2CC2)C(F)(F)F)ccc(C#N)c1C(F)(F)F (stereo not drawn) | 0.0316 nM | half-life [2]: 10 h; solubility kinetic at 1 h [3]: 245 µM (≈ 79.2 µg/mL); bioavailability [4]: 37%

Compound | EC50 [1] | further results
N#Cc1ccc(C(O)(C(F)(F)F)C(F)(F)F)cc1C(F)(F)F | 15.8 nM | –
Cc1c(C#N)ccc(C(O)(CC(C)(C)C)C(F)(F)F)c1C (stereo not drawn) | 20 nM | –
CCC(O)(c1ccc(C#N)c(C(F)(F)F)c1)C(F)(F)F (stereo not drawn) | 3.98 nM | half-life [2]: 83 h; bioavailability [4]: 70%
CC(C)C(O)(c1ccc(C#N)c(C(F)(F)F)c1)C(F)(F)F (stereo not drawn) | 7.94 nM | –
Cc1c(C#N)ccc(C(O)(C2CC2)C(F)(F)F)c1C (stereo not drawn) | 1.58 nM | –
Cc1c(C(O)(c2ccc(Cl)s2)C(F)(F)F)ccc(C#N)c1C(F)(F)F (stereo not drawn) | 5.62 nM | –
CC(C)(C)CC(O)(c1ccc(C#N)c(Cl)c1Cl)C(F)(F)F (stereo not drawn) | 3.16 nM | –
N#Cc1ccc(C(O)(c2cscn2)C(F)(F)F)cc1C(F)(F)F (stereo not drawn) | 2 nM | –
Cc1c(C(O)(C(F)(F)F)C(F)(F)F)ccc(C#N)c1Cl | 20 nM | –
CCC(O)(c1ccc(C#N)c(Cl)c1Cl)C(F)(F)F (stereo not drawn) | 2.51 nM | –
Cc1c(C(C)(O)C(F)(F)F)ccc(C#N)c1C(F)(F)F (stereo not drawn) | 3.98 nM | –
N#Cc1ccc(C(O)(C2CC2)C(F)(F)F)cc1C(F)(F)F (stereo not drawn) | 0.158 nM | half-life [2]: 20 h; bioavailability [4]: 86%
Cc1c(C(O)(c2ccco2)C(F)(F)F)ccc(C#N)c1C(F)(F)F (stereo not drawn) | 0.251 nM | –
CCC(O)(c1ccc(C#N)c(Cl)c1C)C(F)(F)F (stereo not drawn) | 2 nM | –
N#Cc1ccc(C(O)(C2CCC2)C(F)(F)F)cc1Cl (stereo not drawn) | 1.58 nM | –
N#Cc1ccc(C(O)(c2ccc(Cl)s2)C(F)(F)F)cc1C(F)(F)F (stereo not drawn) | 20 nM | –
Cc1c(C(O)(C(C)C)C(F)(F)F)ccc(C#N)c1C(F)(F)F (stereo not drawn) | 0.251 nM | –
N#Cc1ccc(C(O)(c2nccs2)C(F)(F)F)cc1C(F)(F)F (stereo not drawn) | 2 nM | –
N#Cc1ccc(C(O)(C2CCC2)C(F)(F)F)cc1C(F)(F)F (stereo not drawn) | 1.58 nM | –
Cc1c(C#N)ccc(C(O)(C(C)C)C(F)(F)F)c1C (stereo not drawn) | 12.6 nM | –
Cc1c(C(O)(c2ccc(Cl)o2)C(F)(F)F)ccc(C#N)c1C(F)(F)F (stereo not drawn) | 2.88 nM | –
Cc1c(C(O)(c2cscn2)C(F)(F)F)ccc(C#N)c1C(F)(F)F (stereo not drawn) | 5.89 nM | –
CC(C)(C)C(O)(c1ccc(C#N)c(Cl)c1)C(F)(F)F (stereo not drawn) | 158 nM | –
N#Cc1ccc(C(O)(C2CCC2)C(F)(F)F)c(Cl)c1Cl (stereo not drawn) | 0.631 nM | –
Cc1c(C(O)(C2CCC2)C(F)(F)F)ccc(C#N)c1C(F)(F)F (stereo not drawn) | 0.2 nM | –
